According to ChEMBL document CHEMBL4706580, “4-Amino-1,2,4-triazole-3-thione-derived Schiff bases as metallo-β-lactamase inhibitors” (Eur J Med Chem, 2020):
The source made the active and inactive calls. The calls are words filed in the database; no cut-off is given here.

What was measured:
[1] = Inhibition of beta-lactamase L1 (unknown origin) expressed in Escherichia coli BL21(DE3) using nitrocefin as substrate by measuring substrate hydrolysis at 100 uM preincubated for 30 mins by spectrophotometric analysis
Summary of the method: (§1)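 Enzyme 0.2–0.8 nM in 25 mM HEPES pH 7.5 with 50 μM ZnCl2 final, pre-incubated 30 min at 21 °C with inhibitor (100 μM screen). Nitrocefin 100 μM final, read at 482 nm, 30 °C. Residual activity vs three uninhibited samples; Ki (1–100 μM inhibitor) from Hanes linearization, competitive model. Triplicate.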

[2] = Inhibition of beta-lactamase VIM2 (unknown origin) expressed in Escherichia coli BL21(DE3) using imipenem as substrate by measuring substrate hydrolysis at 200 uM by spectrophotometric analysis
Summary of the method: (§2)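 Purified enzyme (overproduced in E. coli BL21(DE3), pET-9a; ion-exchange and gel filtration), 1-70 nM final. Reporter substrate 150 μM imipenem, read at 300 nm, 30 °C, 50 mM HEPES pH 7.5. Single-point screen at 100 or 200 μM; Ki from v0/vi vs [I] (0.5–1,000 μM final) assuming competitive inhibition, or Dixon plot. Triplicate.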

[3] = Inhibition of beta-lactamase IMP-1 (unknown origin) expressed in Escherichia coli BL21(DE3) using imipenem as substrate by measuring substrate hydrolysis at 100 uM by spectrophotometric analysis; summary of the method: as §2
[4] = Inhibition of beta-lactamase VIM4 (unknown origin) expressed in Escherichia coli BL21(DE3) using imipenem as substrate by measuring substrate hydrolysis at 100 uM by spectrophotometric analysis; summary of the method: as §2
[5] = Inhibition of beta-lactamase NDM-1 (unknown origin) expressed in Escherichia coli LZ2310 assessed as potentiation of ceftazidime antibacterial activity by measuring ceftazidime induced diameter of inhibition zone at 40 uM incubated for 18 hrs by disk diffusion method (reference value: 15 mm)
Summary of the method: (§3)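 Efflux-deficient E. coli LZ2310 (NorE, MdfA, AcrA knocked out) carrying pLB-II with the cloned MBL gene. Mueller-Hinton, CLSI disk diffusion; antibiotic disks (30 µg cefoxitin for VIM-2, 10 µg ampicillin for VIM-4, 30 µg ceftazidime for NDM-1/IMP-1) loaded with inhibitor in DMSO (≤15 µL). Zone diameter after 18 h, 35 ± 1 °C; DMSO and 220 µg EDTA controls. Triplicate.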

[6] = Inhibition of beta-lactamase NDM1 (unknown origin) expressed in Escherichia coli BL21(DE3) using cefotaxime/nitrocefin as substrate by measuring substrate hydrolysis by spectrophotometric analysis
Summary of the method: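 His-tagged enzyme from E. coli BL21(DE3) pET-15b, affinity-purified, 1-70 nM final. Reporter substrate 120 μM cefotaxime (260 nm) or 100 μM nitrocefin (482 nm), 30 °C, 50 mM HEPES pH 7.5. Inhibitor 0.5–1,000 μM final; competitive Ki from v0/vi vs [I] slope or Dixon plot. Triplicate.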

[7] = Inhibition of beta-lactamase VIM2 (unknown origin) expressed in Escherichia coli BL21(DE3) using imipenem as substrate by measuring substrate hydrolysis at 100 uM by spectrophotometric analysis; summary of the method: as §2
[8] = Inhibition of beta-lactamase IMP-1 (unknown origin) expressed in Escherichia coli BL21(DE3) using imipenem as substrate by measuring substrate hydrolysis at 200 uM by spectrophotometric analysis; summary of the method: as §2
[9] = Inhibition of beta-lactamase NDM1 (unknown origin) expressed in Escherichia coli BL21(DE3) using cefotaxime/nitrocefin as substrate by measuring substrate hydrolysis at 100 uM by spectrophotometric analysis
[10] = Inhibition of beta-lactamase CphA (unknown origin) expressed in Escherichia coli BL21(DE3) using imipenem as substrate by measuring substrate hydrolysis by spectrophotometric analysis
Summary of the method: (§4)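 Enzyme 0.2–0.8 nM in 15 mM cacodylate pH 6.5, no added zinc, pre-incubated 30 min at 21 °C with inhibitor (100 μM screen). Imipenem substrate added from 10 mM stock; hydrolysis at 300 nm, 30 °C. Residual activity vs three uninhibited samples; Ki (1–100 μM inhibitor) by Hanes linearization, competitive model. Triplicate.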

[11] = Inhibition of beta-lactamase NDM1 (unknown origin) expressed in Escherichia coli BL21(DE3) using cefotaxime/nitrocefin as substrate by measuring substrate hydrolysis at 200 uM by spectrophotometric analysis
[12] = Inhibition of beta-lactamase VIM4 (unknown origin) expressed in Escherichia coli BL21(DE3) using imipenem as substrate by measuring substrate hydrolysis at 200 uM by spectrophotometric analysis; summary of the method: as §2
[13] = Inhibition of beta-lactamase L1 (unknown origin) expressed in Escherichia coli BL21(DE3) using nitrocefin as substrate by measuring substrate hydrolysis at 200 uM preincubated for 30 mins by spectrophotometric analysis
[14] = Inhibition of beta-lactamase CphA (unknown origin) expressed in Escherichia coli BL21(DE3) using imipenem as substrate by measuring substrate hydrolysis at 100 uM by spectrophotometric analysis; summary of the method: as §4
[15] = Inhibition of beta-lactamase VIM-4 (unknown origin) expressed in Escherichia coli LZ2310 assessed as potentiation of ampicillin antibacterial activity by measuring ampicillin induced diameter of inhibition zone at 40 uM incubated for 18 hrs by disk diffusion method (reference value: 6 mm); summary of the method: as §3
[16] = Inhibition of beta-lactamase VIM4 (unknown origin) expressed in Escherichia coli BL21(DE3) using imipenem as substrate by measuring substrate hydrolysis by spectrophotometric analysis; summary of the method: as §2
[17] = Inhibition of beta-lactamase VIM2 (unknown origin) expressed in Escherichia coli BL21(DE3) using imipenem as substrate by measuring substrate hydrolysis by spectrophotometric analysis; summary of the method: as §2
[18] = Inhibition of beta-lactamase L1 (unknown origin) expressed in Escherichia coli BL21(DE3) using nitrocefin as substrate by measuring substrate hydrolysis preincubated for 30 mins by spectrophotometric analysis; summary of the method: as §1
[19] = Inhibition of beta-lactamase VIM-2 (unknown origin) expressed in Escherichia coli LZ2310 assessed as potentiation of cefoxitin antibacterial activity by measuring cefoxitin induced diameter of inhibition zone at 40 uM incubated for 18 hrs by disk diffusion method (reference value: 14 mm); summary of the method: as §3
[20] = Inhibition of beta-lactamase IMP-1 (unknown origin) expressed in Escherichia coli BL21(DE3) using imipenem as substrate by measuring substrate hydrolysis by spectrophotometric analysis; summary of the method: as §2

| inhibition [1] | inhibition [2] | inhibition [3] | inhibition [4] | inhibition zone (IZ) [5] | inhibition [7] | inhibition [8] | inhibition [9] | inhibition [11] | inhibition [12] | inhibition [13] | inhibition [14] | inhibition zone (IZ) [15] | inhibition zone (IZ) [19] | SMILES | Ki [6] | Ki [10] | Ki [16] | Ki [17] | Ki [18] | Ki [20] |
| --- | --- | --- | --- | --- | --- | --- | --- | --- | --- | --- | --- | --- | --- | --- | --- | --- | --- | --- | --- | --- |
| 60% | inactive | inactive | 35% | 15 mm | inactive | inactive | – | – | – | – | – | – | – | S=c1[nH]nc(-c2cccc(Cl)c2)n1/N=C/c1ccc(OCc2ccccc2)cc1 | 6.7 µM | – | – | – | – | – |
| 31% | inactive | inactive | inactive | – | inactive | inactive | inactive | inactive | inactive | – | – | – | – | S=c1[nH]nc(Cc2ccccc2)n1/N=C/c1ccc(OCc2ccccc2)cc1 | – | 5.5 µM | – | – | – | – |
| inactive | inactive | inactive | inactive | – | inactive | inactive | inactive | inactive | inactive | inactive | 36% | – | – | Cc1ccccc1-c1n[nH]c(=S)n1/N=C/c1cnc[nH]1 | – | – | – | – | – | – |
| inactive | inactive | 60% | inactive | – | inactive | – | inactive | inactive | inactive | inactive | – | – | – | Fc1cccc(-c2n[nH]c(=S)n2/N=C/c2ccc(OCc3ccccc3)cc2)c1 | – | – | – | – | – | – |
| – | – | inactive | – | – | – | inactive | – | – | – | – | – | 6 mm | 14 mm | O=C(O)c1ccccc1/C=N/n1c(-c2cc(O)ccc2O)n[nH]c1=S | 79 µM | 52 µM | 0.2 µM | 0.6 µM | 38 µM | – |
| 48% | – | 54% | – | – | – | – | 37% | – | – | – | 54% | 6 mm | 14 mm | Cc1ccccc1-c1n[nH]c(=S)n1/N=C/c1cc(O)ccc1O | – | – | 1.6 µM | 11 µM | – | – |
| – | – | inactive | – | – | – | inactive | – | – | – | – | – | 7 mm | 14 mm | COc1cc(O)ccc1/C=N/n1c(-c2ccccc2C)n[nH]c1=S | 120 µM | 4 µM | 2.4 µM | 10 µM | 6 µM | – |
| 25% | inactive | inactive | – | 15 mm | inactive | inactive | – | – | – | – | – | – | – | Oc1ccc(/C=N/n2c(-c3cccc(F)c3)n[nH]c2=S)c(O)c1 | 11.7 µM | – | 4 µM | – | – | – |
| – | – | inactive | – | 15 mm | – | inactive | – | – | – | – | – | – | – | O=C(O)c1ccccc1/C=N/n1c(CC(c2ccccc2)c2ccccc2)n[nH]c1=S | 2.7 µM | 15 µM | 5.6 µM | 25.4 µM | 2.4 µM | – |
| – | inactive | – | – | – | inactive | – | 30% | – | – | – | – | 6 mm | – | S=c1[nH]nc(CCc2ccccc2)n1/N=C/c1ccc(OCc2ccccc2)cc1 | – | 1 µM | 2 µM | – | 32 µM | 9 µM |
| 15% | inactive | inactive | inactive | – | inactive | inactive | inactive | inactive | inactive | – | – | – | – | S=c1[nH]nc(-c2cccc(Br)c2)n1/N=C/c1ccc(OCc2ccccc2)cc1 | – | – | – | – | – | – |
| inactive | inactive | 62% | inactive | – | inactive | – | 42% | – | inactive | inactive | – | – | – | Oc1ccc(/C=N/n2c(-c3ccc(OCc4ccccc4)cc3)n[nH]c2=S)c(O)c1 | – | – | – | – | – | – |
| inactive | inactive | – | inactive | – | inactive | – | – | – | inactive | inactive | – | – | – | S=c1[nH]nc(-c2ccc(OCc3ccccc3)cc2)n1/N=C/c1ccc(OCc2ccccc2)cc1 | 3.2 µM | – | – | – | – | 2.2 µM |
| – | – | 62% | – | 15 mm | – | – | – | – | – | – | – | – | 14 mm | O=C(O)c1ccccc1/C=N/n1c(-c2ccc(OCc3ccccc3)cc2)n[nH]c1=S | 2.8 µM | – | 1 µM | 0.9 µM | 0.4 µM | – |
| 30% | inactive | 30% | inactive | – | inactive | – | – | 60% | inactive | – | – | – | – | Cc1ccccc1-c1n[nH]c(=S)n1/N=C/c1ccc(F)cc1 | – | – | – | – | – | – |
| inactive | inactive | – | inactive | – | inactive | 50% | – | 60% | inactive | inactive | – | – | – | S=c1[nH]nc(C(c2ccccc2)c2ccccc2)n1/N=C/c1ccc(OCc2ccccc2)cc1 | – | – | – | – | – | – |
| 60% | – | 35% | – | 15 mm | – | – | – | – | – | – | 42% | – | 14 mm | O=C(O)c1ccccc1/C=N/n1c(COc2ccc3ccccc3c2)n[nH]c1=S | 2.4 µM | – | 3 µM | 2 µM | – | – |
| 40% | inactive | – | – | 15 mm | inactive | 50% | – | – | – | – | 35% | – | – | O=C(O)c1ccccc1/C=N/n1c(-c2cccc(C(F)(F)F)c2)n[nH]c1=S | – | – | 1.6 µM | – | – | – |
| – | – | 37% | 56% | 15 mm | – | – | inactive | inactive | – | – | 50% | – | 14 mm | O=C(O)c1ccccc1/C=N/n1c(CCc2ccccc2)n[nH]c1=S | – | – | – | 7 µM | 4 µM | – |
